Measured values taken from ChEMBL document CHEMBL1142412, “Bis-(-)-nor-meptazinols as novel nanomolar cholinesterase inhibitors with high inhibitory potency on amyloid-beta aggregation” (J Med Chem, 2008).

Legend:
Mus musculus = species on record: Mus musculus; assay: Selectivity for mouse brain AChE over mouse serum BChE; type: tissue-based
Acetylcholinesterase [1] = biological target: T1, Acetylcholinesterase (Homo sapiens, UniProt P22303); assay: Inhibition of human recombinant AChE-induced amyloid beta aggregation at 100 uM by thioflavin T fluorescence method
Procedure, shortened: (§1)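 Aβ(1–40), stock from HFIP, dissolved in DMSO, final 230 µM, incubated 48 h at room temperature in 0.215 M sodium phosphate pH 8.0 with human recombinant AChE (final 2.3 µM, Aβ:AChE 100:1) ± inhibitor. […] Run in duplicate.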

Acetylcholinesterase [2] = biological target: T1, Acetylcholinesterase; assay: Inhibition of human recombinant AChE-induced amyloid beta aggregation at 200 uM by thioflavin T fluorescence method; procedure, shortened: as §1
Acetylcholinesterase [3] = biological target: T1, Acetylcholinesterase; assay: Inhibition of human recombinant AChE-induced amyloid beta aggregation by thioflavin T fluorescence method; procedure, shortened: as §1
Acetylcholinesterase [4] = biological target: T2, Acetylcholinesterase (Mus musculus, UniProt P21836); assay: Inhibition of mouse brain AChE
T2 sequence (P21836 whole entry): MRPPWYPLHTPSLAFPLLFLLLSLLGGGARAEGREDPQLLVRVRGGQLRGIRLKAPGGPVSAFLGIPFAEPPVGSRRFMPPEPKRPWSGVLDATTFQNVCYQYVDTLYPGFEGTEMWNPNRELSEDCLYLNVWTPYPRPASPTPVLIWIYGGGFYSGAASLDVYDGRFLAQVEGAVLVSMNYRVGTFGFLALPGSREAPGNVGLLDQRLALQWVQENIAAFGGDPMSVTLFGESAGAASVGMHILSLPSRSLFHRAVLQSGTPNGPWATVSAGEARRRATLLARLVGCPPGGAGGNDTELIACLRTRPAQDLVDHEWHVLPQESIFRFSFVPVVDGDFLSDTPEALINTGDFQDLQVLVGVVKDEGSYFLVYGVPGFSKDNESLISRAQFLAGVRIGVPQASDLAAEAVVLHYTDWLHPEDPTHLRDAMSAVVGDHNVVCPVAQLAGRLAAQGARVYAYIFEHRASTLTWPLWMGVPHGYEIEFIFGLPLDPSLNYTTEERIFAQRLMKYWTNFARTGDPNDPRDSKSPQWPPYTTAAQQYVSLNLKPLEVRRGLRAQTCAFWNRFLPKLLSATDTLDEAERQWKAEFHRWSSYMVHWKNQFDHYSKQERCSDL

Cholinesterase = Cholinesterase (Mus musculus, UniProt Q03311); assay: Inhibition of mouse serum BChE
Procedure, shortened: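 Modified Ellman assay with mouse serum as the enzyme source. Inhibitor at several concentrations, preincubated 20 min at 37 °C with DTNB. Substrate butyrylthiocholine iodide 0.05 mM. ΔA412 read at 25 °C. IC50 by nonlinear regression of log concentration–response. Mean ± SEM of at least three independent measures.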

T1 sequence (P22303 whole entry): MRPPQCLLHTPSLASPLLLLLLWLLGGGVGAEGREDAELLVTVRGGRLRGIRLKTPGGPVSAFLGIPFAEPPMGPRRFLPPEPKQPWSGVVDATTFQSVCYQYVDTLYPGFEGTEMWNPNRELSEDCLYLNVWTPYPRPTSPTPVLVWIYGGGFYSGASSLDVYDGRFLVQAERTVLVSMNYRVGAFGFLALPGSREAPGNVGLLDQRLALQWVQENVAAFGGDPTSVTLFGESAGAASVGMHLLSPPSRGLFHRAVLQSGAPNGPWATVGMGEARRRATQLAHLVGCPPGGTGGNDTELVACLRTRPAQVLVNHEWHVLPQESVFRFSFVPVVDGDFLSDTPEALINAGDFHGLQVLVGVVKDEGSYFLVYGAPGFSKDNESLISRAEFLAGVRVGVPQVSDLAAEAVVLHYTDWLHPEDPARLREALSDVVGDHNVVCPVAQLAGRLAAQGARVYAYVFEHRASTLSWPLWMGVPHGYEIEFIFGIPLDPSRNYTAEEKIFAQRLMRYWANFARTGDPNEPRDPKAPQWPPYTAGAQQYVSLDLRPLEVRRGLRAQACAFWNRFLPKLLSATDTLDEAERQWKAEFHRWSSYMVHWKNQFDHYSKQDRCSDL
Cholinesterase, sequence (Q03311 whole entry): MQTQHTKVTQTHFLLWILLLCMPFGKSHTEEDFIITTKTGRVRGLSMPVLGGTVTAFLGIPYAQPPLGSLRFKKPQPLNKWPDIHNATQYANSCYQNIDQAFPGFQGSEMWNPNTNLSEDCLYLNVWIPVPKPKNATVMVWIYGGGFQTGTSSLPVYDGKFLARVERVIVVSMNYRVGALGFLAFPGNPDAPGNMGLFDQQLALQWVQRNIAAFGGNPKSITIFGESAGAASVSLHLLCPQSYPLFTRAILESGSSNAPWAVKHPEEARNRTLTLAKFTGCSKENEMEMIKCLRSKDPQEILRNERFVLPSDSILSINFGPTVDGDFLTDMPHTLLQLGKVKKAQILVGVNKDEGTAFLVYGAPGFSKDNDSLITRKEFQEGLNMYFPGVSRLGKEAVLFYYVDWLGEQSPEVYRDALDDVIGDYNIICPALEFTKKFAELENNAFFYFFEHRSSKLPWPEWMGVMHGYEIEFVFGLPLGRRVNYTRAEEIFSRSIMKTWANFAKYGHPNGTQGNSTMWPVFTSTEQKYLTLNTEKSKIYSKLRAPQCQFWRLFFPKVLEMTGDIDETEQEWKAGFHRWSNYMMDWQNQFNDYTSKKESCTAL

SMILES	Ratio IC50 (Mus musculus)	inhibition (Acetylcholinesterase [1])	inhibition (Acetylcholinesterase [2])	other results
CC[C@@]1(c2cccc(O)c2)CCCCN(CCCCCCCCN2CCCC[C@@](CC)(c3cccc(O)c3)C2)C1	0.8	0%	15.2%	–
CC[C@@]1(c2cccc(O)c2)CCCCN(CCCCCCCCCN2CCCC[C@@](CC)(c3cccc(O)c3)C2)C1	2.6	90.8%	99.2%	IC50 (Acetylcholinesterase [3]): 16.6 µM
CC[C@@]1(c2cccc(O)c2)CCCCN(CCCN2CCCC[C@@](CC)(c3cccc(O)c3)C2)C1	0.0031	–	–	–
CCC1(c2cccc(O)c2)CCCCN(C)C1 (single isomer, unassigned; (-)) [MEPTAZINOL]	0.37	–	0%	IC50 (Acetylcholinesterase [4]): 41 µM; IC50 (Cholinesterase): 15 µM
CC[C@@]1(c2cccc(O)c2)CCCCN(CCCCCCCCCCCCN2CCCC[C@@](CC)(c3cccc(O)c3)C2)C1	2.4	–	–	–
CC[C@@]1(c2cccc(O)c2)CCCCN(CCCCCCCCCCN2CCCC[C@@](CC)(c3cccc(O)c3)C2)C1	1.8	95.8%	98.4%	IC50 (Acetylcholinesterase [3]): 5.8 µM
CC[C@@]1(c2cccc(O)c2)CCCCN(CCCCCCCCCCCN2CCCC[C@@](CC)(c3cccc(O)c3)C2)C1	3.1	–	–	–
CCC1(c2cccc(O)c2)CCCCN(CCCCCN2CCCC[C@@](CC)(c3cccc(O)c3)C2)C1 (single isomer, unassigned; (-))	0.048	–	–	IC50 (Acetylcholinesterase [4]): 1 µM; IC50 (Cholinesterase): 0.192 µM
CC[C@@]1(c2cccc(O)c2)CCCCN(CCCCCCCN2CCCC[C@@](CC)(c3cccc(O)c3)C2)C1	0.38	–	–	–
CC[C@@]1(c2cccc(O)c2)CCCCN(CCCCN2CCCC[C@@](CC)(c3cccc(O)c3)C2)C1	0.0049	–	–	–
CC[N+](C)(CC)CCC[n+]1c(-c2ccccc2)c2cc(N)ccc2c2ccc(N)cc21	–	85.6%	98.6%	–
CC[C@@]1(c2cccc(O)c2)CCCCN(CCCCCCN2CCCC[C@@](CC)(c3cccc(O)c3)C2)C1	0.098	–	–	–
CC[C@@]1(c2cccc(O)c2)CCCCN(CCN2CCCC[C@@](CC)(c3cccc(O)c3)C2)C1	0.0029	–	–	–
